# Test results published in ChEMBL document CHEMBL4229344 (Eur J Med Chem, 2018).
# Calls of active or inactive are those of the source. No cut-off for these calls is given here.
# Experiments:
# [1] = target: Casein kinase II subunit alpha' (Homo sapiens) (UniProt P19784); assay: Binding affinity to wild-type human full length CSNK2A2 (M1 to R350 residues) expressed in mammalian expression system assessed as residual binding level at 1 uM by Kinomescan method relative to control
# How it was run: (§1)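 Single-concentration (1 μM) competition-binding screen run by KINOMEscan against a panel of 468 purified kinases and mutants. The read-out is the relative binding activity of the test compound to each kinase.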
# [2] = target: Activin receptor type-1B (Homo sapiens) (UniProt P36896); assay: Binding affinity to wild-type human ACVR1B (S187 to I505 residues) expressed in bacterial expression system assessed as residual binding level at 1 uM by Kinomescan method relative to control; how it was run: as §1
# [3] = target: Mitogen-activated protein kinase kinase kinase 1 (Homo sapiens) (UniProt Q13233); assay: Binding affinity to wild-type human partial length MAP3K1 (L1202 to W1512 residues) expressed in mammalian expression system assessed as residual binding level at 1 uM by Kinomescan method relative to control
# [4] = target: Serine/threonine-protein kinase 17B (Homo sapiens) (UniProt O94768); assay: Binding affinity to wild-type human full length DRAK2 (M1 to C372 residues) expressed in bacterial expression system assessed as residual binding level at 1 uM by Kinomescan method relative to control
# How it was run: (§2)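 KINOMEscan competition binding against 468 purified kinases/mutants, test compound at 1 µM; residual binding relative to control.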
# [5] = target: Calcium/calmodulin-dependent protein kinase type II subunit alpha (Homo sapiens) (UniProt Q9UQM7); assay: Binding affinity to wild-type human partial length CAMK2A (M1 to K328 residues) expressed in bacterial expression system assessed as residual binding level at 1 uM by Kinomescan method relative to control
# How it was run: (§3)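 Kinome-wide competition binding screen against a panel of 468 purified kinases/mutants, with the test compound at a single concentration of 1 μM. Read-out is the relative binding activity of each kinase in the presence of compound.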
# [6] = Cytotoxicity against mouse BA/F3 cells after 72 hrs by CellTiter-Glo or CCK-8 assay; assay type: cell-based, BaF3
# How it was run: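 Parental BaF3 or IL-3-independent TEL-kinase BaF3 lines, made by retroviral infection and puromycin selection, grown in RPMI 1640 with 10% FBS. Cells seeded at 1–3 × 10^4 cells/mL with serial compound concentrations for 72 h. Viability read by CellTiter-Glo luminescence or CCK-8 absorbance at 450/655 nm and normalised to DMSO. GI50 obtained by triplicate testing with linear regression. Selectivity is the ratio of the two GI50 values.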
# [7] = target: Dual specificity protein kinase TTK (Homo sapiens) (UniProt P33981); assay: Binding affinity to wild-type human partial length TTK (N505 to V798 residues) expressed in bacterial expression system assessed as residual binding level at 1 uM by Kinomescan method relative to control
# [8] = target: Serine/threonine-protein kinase MARK2 (Homo sapiens) (UniProt Q7KZI7); assay: Binding affinity to wild-type human partial length MARK2 (M1 to R450 residues) expressed in bacterial expression system assessed as residual binding level at 1 uM by Kinomescan method relative to control; how it was run: as §3
# [9] = target: Uncharacterized serine/threonine-protein kinase SBK3 (Homo sapiens) (UniProt P0C264); assay: Binding affinity to wild-type human partial length SgK110 (L22 to R329 residues) expressed in bacterial expression system assessed as residual binding level at 1 uM by Kinomescan method relative to control
# How it was run: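 KINOMEscan competition binding against a panel of 468 purified kinases/mutants, compound tested at 1 μM; readout is relative binding activity versus control.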
# [10] = target: Dual specificity tyrosine-phosphorylation-regulated kinase 1A (Homo sapiens) (UniProt Q13627); assay: Binding affinity to wild-type human partial length DYRK1A (H129 to S509 residues) expressed in mammalian expression system assessed as residual binding level at 1 uM by Kinomescan method relative to control
# [11] = target: Macrophage colony-stimulating factor 1 receptor (Homo sapiens) (UniProt P07333); assay: Binding affinity to wild-type human partial length CSF1R (I564 to S939 residues) expressed in bacterial expression system assessed as residual binding level at 1 uM by Kinomescan method relative to control
# [12] = target: Casein kinase I isoform alpha-like (Homo sapiens) (UniProt Q8N752); assay: Binding affinity to wild-type human full length CSNK1A1L (M1 to N337 residues) expressed in bacterial expression system assessed as residual binding level at 1 uM by Kinomescan method relative to control; how it was run: as §1
# [13] = tested on: Tyrosine-protein kinase ABL1 (Homo sapiens), P00519 [Q252H]; assay: Binding affinity to human non-phosphorylated ABL1 Q252H mutant (S229 to K512 residues) expressed in mammalian expression system assessed as residual binding level at 1 uM by Kinomescan method relative to control
# How it was run: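 Kinome-wide single-concentration binding screen (KINOMEscan) at 1 μM against a panel of 468 purified kinases and mutants. Read-out is relative binding of each kinase compared with control. Selectivity across the panel was summarised as an S(10) score.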
# [14] = target: Rho-associated protein kinase 1 (Homo sapiens) (UniProt Q13464); assay: Binding affinity to wild-type human partial length ROCK1 (M1 to R415 residues) expressed in mammalian expression system assessed as residual binding level at 1 uM by Kinomescan method relative to control
# [15] = target: Platelet-derived growth factor receptor alpha (Homo sapiens, UniProt P16234); assay: Inhibition of PDGFRalpha in human EOL-1 cells assessed as decrease in STAT5 phosphorylation at Y694 residue up to 300 nM after 2 hrs by Western blot analysis; assay type: cell-based
# [16] = target: Ephrin type-A receptor 6 (Homo sapiens) (UniProt Q9UF33); assay: Binding affinity to wild-type human partial length EPHA6 (Y700 to E1046 residues) expressed in bacterial expression system assessed as residual binding level at 1 uM by Kinomescan method relative to control; how it was run: as §3
# [17] = target: Serine/threonine-protein kinase OSR1 (Homo sapiens) (UniProt O95747); assay: Binding affinity to wild-type human full length OSR1 (M1 to S527 residues) expressed in mammalian expression system assessed as residual binding level at 1 uM by Kinomescan method relative to control
# How it was run: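 Single-concentration KINOMEscan (DiscoverX) binding screen at 1 μM against a panel of 468 purified kinases and mutants. The read-out is binding relative to control.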
# [18] = target: Proto-oncogene tyrosine-protein kinase ROS (Homo sapiens) (UniProt P08922); assay: Binding affinity to wild-type human partial length ROS1 (A1921 to N2240 residues) expressed in bacterial expression system assessed as residual binding level at 1 uM by Kinomescan method relative to control
# [19] = target: Mitogen-activated protein kinase 3 (Homo sapiens) (UniProt P27361); assay: Binding affinity to wild-type human full length ERK1 (M1 to P379 residues) expressed in bacterial expression system assessed as residual binding level at 1 uM by Kinomescan method relative to control; how it was run: as §1
# [20] = target: SRSF protein kinase 1 (Homo sapiens) (UniProt Q96SB4); assay: Binding affinity to wild-type human full length SRPK1 (M1 to S655 residues) expressed in bacterial expression system assessed as residual binding level at 1 uM by Kinomescan method relative to control; how it was run: as §2
structure (smiles),measurement,setting,value
Cc1ccc(NC(=O)c2ccc(CN(CCN(C)C)C(=O)c3cccnc3)cc2)cc1Nc1nccc(-c2cccnc2)n1,Activity,[1],88%
same,Activity,[2],100%
same,Activity,[3],88%
same,Activity,[4],94%
same,Activity,[5],89%
same,GI50 at 72 h,[6],> 10 µM
same,Activity,[7],81%
same,Activity,[8],91%
same,Activity,[9],72%
same,Activity,[10],100%
same,Activity,[11],10%
same,Activity,[12],93%
same,Activity,[13],23%
same,Activity,[14],100%
same,inhibition,[15],Active
same,Activity,[16],92%
same,Activity,[17],100%
same,Activity,[18],99%
same,Activity,[19],95%
same,Activity,[20],92%
